Assay results taken from BindingDB's records for doi:10.1021/jm100062h (Ferrara University, 2010).

Tests used:
[1] = biological target: T1, Transient receptor potential cation channel subfamily A member 1 (Homo sapiens, UniProt O75762); experiment: Activation of TRPA1 channel
Procedure, shortened: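 Cell lines transfected with TRPA1 and loaded with a calcium-sensitive dye, read on FLIPR. Calcium influx is counted as the change in fluorescence above background. Each material was tested by preincubation or by direct addition. Calcium counts are expressed as a percentage of the control calcium count.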

[2] = biological target: T1, Transient receptor potential cation channel subfamily A member 1; experiment: Antagonist activity at human TRPA1 channel expressed in CHO cells assessed as inhibition of cinnamaldehyde-induced intracellular calcium influx

T1 sequence (O75762 whole entry): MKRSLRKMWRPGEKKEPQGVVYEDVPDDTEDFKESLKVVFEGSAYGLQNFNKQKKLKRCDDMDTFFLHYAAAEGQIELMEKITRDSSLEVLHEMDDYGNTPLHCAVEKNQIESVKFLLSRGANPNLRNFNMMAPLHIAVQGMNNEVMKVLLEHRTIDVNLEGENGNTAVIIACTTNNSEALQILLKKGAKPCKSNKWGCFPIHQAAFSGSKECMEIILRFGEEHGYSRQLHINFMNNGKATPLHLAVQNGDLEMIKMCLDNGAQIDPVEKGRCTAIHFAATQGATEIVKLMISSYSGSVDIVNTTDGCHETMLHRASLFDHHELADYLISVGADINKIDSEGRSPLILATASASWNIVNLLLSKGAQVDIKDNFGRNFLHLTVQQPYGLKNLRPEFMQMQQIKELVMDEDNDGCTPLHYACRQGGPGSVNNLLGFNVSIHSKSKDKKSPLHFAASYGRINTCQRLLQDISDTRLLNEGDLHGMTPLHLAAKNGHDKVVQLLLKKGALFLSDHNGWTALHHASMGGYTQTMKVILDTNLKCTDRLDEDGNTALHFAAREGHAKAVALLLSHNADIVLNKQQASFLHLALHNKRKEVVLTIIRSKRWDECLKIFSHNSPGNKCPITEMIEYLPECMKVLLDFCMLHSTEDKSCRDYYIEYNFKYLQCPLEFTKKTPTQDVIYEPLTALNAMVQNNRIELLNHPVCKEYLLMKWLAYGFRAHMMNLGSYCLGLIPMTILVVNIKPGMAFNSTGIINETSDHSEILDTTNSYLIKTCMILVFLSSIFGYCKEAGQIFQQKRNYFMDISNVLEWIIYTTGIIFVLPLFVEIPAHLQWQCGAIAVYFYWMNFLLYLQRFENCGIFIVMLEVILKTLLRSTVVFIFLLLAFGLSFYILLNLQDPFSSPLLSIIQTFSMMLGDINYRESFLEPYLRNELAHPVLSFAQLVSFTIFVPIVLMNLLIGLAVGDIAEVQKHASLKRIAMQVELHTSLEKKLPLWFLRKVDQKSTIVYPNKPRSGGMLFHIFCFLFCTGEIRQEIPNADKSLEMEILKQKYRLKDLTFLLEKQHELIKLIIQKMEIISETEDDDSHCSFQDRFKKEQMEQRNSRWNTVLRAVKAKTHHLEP

SMILES | EC50 [1] [µM] | IC50 [2] [µM]
CC(C)[C@@H]1CC[C@@H](C)C[C@H]1O | 28.4 | 
CCC(N=O)C(C)=Cc1cncc2ccccc12 (stereo unspecified) [1-(isoquinolin-4-yl)-2-methylpent-1-en-3-one oxime] |  | > 100
CCC(N=O)C(C)=Cc1cnccc1C (stereo unspecified) [2-methyl-1-(4-methylpyridin-3-yl)pent-1-en-3-one oxime] |  | > 100
CCC(N=O)C(C)=Cc1ccc(C(F)(F)F)nc1 (stereo unspecified) [2-methyl-1-(6-(trifluoromethyl)pyridin-3-yl)pent-1-en-3-one oxime] |  | > 100
CCC(N=O)C(C)=Cc1ccc(C)nc1 (stereo unspecified) [2-methyl-1-(6-methylpyridin-3-yl)pent-1-en-3-one oxime] |  | > 100
CCC(N=O)C(C)=Cc1cnc2ccccc2c1 (stereo unspecified) [2-methyl-1-(quinolin-3-yl)pent-1-en-3-one oxime] |  | > 100
